STEP block – STEP phosphatase inhibitors, primary screen, biochemical, fluorescence intensity, uHTS. recombinant STEP, OMFP fluorogenic substrate. inhibition, % at 20 µM. actives 0.25% (n = 360,000). AID 588621, 2011;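 active = inhibition at 20 µM, scaled per plate between control wells, above about 37%, limit read from the data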;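 also: 0% = DMSO with enzyme and substrate and 100% = substrate only without enzyme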
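Measure: Control-normalized % inhibition with plate pattern correction | Test system: STEP phosphatase, cell-free reaction | Medium: pH 6.0 Bis-Tris with DTT and Tween 20 | Technique: Fluorescence, 480/540 nm | Times: Reaction 20 min, ambient temperature | Doses: Single compound dose of 20 µM, 1% DMSO final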
Scp1 inh – Scp-1 phosphatase inhibitors, primary screen, biochemical, colorimetric, uHTS | Carboxy-terminal domain RNA polymerase II polypeptide A small phosphatase 1 (Homo … | Recombinant Scp1, phosphopeptide, malachite green phosphate absorbance | inhibition, % at 20 µM | actives 0.88% (n = 340,000) | AID 493091, 2011;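 active = inhibition above about 50% at 20 µM, limit read from the data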;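 also: plate controls were DMSO wells with enzyme for no effect and wells lacking enzyme for full effect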
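Test system – truncated SCP-1 phosphatase (76-261aa) · Reagent – Phosphorylated 17-residue peptide substrate · Incubation – 45 min room-temperature reaction, 5 min colour, 30 min stabiliser · Detection – colorimetric phosphate reagent with accelerator and stabiliser, absorbance at 630 nm · Measure – % inhibition at 20 µM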
DNMT1 inh – human DNMT1 methyltransferase inhibitors, primary screen, biochemical, molecular beacon, fluorescence, HinP1I cleavage, uHTS; DNA (cytosine-5)-methyltransferase 1 (Homo sapiens), P26358; inhibition (reported as % activation of signal), % at 10 µM; actives 0.83% (n = 360,000); in the data active = inhibition above about 50%
Target sequence (P26358 504-1616 limits assumed): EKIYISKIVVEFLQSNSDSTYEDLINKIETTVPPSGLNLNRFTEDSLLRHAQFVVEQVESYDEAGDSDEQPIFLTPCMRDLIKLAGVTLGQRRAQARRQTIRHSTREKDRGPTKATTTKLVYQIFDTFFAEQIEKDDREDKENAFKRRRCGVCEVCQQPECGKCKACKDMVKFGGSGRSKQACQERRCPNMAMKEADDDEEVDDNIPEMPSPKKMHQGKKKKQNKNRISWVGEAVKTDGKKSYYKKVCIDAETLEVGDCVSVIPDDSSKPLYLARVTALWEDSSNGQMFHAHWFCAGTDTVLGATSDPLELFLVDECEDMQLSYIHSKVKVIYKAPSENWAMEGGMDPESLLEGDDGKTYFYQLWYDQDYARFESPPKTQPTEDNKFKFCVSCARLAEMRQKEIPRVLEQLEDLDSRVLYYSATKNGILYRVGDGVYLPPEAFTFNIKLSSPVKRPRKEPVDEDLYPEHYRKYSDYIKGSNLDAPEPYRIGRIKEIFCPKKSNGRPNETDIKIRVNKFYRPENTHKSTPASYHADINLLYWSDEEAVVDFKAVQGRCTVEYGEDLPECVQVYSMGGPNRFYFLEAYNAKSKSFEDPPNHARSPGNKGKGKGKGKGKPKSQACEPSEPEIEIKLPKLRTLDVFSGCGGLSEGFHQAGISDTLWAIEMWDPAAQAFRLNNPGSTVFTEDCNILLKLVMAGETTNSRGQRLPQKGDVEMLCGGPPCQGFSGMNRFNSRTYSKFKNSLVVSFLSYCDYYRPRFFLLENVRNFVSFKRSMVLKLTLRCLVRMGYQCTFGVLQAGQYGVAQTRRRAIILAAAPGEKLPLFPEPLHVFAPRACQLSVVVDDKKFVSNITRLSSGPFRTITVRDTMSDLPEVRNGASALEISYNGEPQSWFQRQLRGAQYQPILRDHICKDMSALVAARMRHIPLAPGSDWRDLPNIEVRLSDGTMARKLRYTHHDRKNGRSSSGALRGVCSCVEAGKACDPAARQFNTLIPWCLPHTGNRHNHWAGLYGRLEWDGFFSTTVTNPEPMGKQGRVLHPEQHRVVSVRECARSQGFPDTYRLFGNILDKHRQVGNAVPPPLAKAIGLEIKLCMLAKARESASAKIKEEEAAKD
Rpn11 inh – Rpn11 (PSMD14) deubiquitinase inhibitors, primary screen, biochemical, fluorescence polarization, uHTS | AID 588493, 2011 | 26S proteasome non-ATPase regulatory subunit 14 (Homo sapiens), O00487 | human 26S proteasome, Ub4-pepOG fluorescence polarization; 20S core pre-blocked with epoxomicin | actives 0.59% (n = 360,000) | inhibition, % at 20 µM;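 active = inhibition at 20 µM, scaled to each plate's controls, above about 33%, limit read from the data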
LMPTP block – LMPTP phosphatase inhibitors, primary screen, biochemical, fluorescence intensity, uHTS; recombinant LMPTP-A, OMFP fluorogenic substrate; inhibition, % at 20 µM; actives 0.22% (n = 360,000);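 active = compounds that cut the enzyme signal by at least half of the control window in the single-dose screen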;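 also: plate controls were DMSO wells with enzyme plus substrate for no effect and substrate without enzyme for full effect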
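Test system: LMPTP-A phosphatase enzyme; input: 0.625 nM LMPTP-A final; reagent: OMFP substrate, 400 µM final; compound dosing: 20 µM single dose, 3% DMSO; incubation: 50 min dark incubation at room temperature; measured by: endpoint fluorescence intensity from OMFP dephosphorylation; measure: % inhibition relative to no-enzyme and uninhibited control wells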
SUMO1-SIM PPI – modulators of SUMO1 protein-protein interactions, primary screen, biochemical, uHTS | actives 0.33% (n = 360,000) | AID 602429, 2012 | Small ubiquitin-related modifier 1 (Homo sapiens), P63165 | inhibition, % at 20 µM | SUMO1 binding to a labelled peptide, TR-FRET, 1 h; in the data active = inhibition above about 37%
Beacon interf DR – spectral interference with molecular beacon fluorescence, dose response, artefact control for DNMT1 inhibitor project, biochemical, fluorescent molecular beacon | shares compounds with DNMT1 inh | spectral interference counter-screen | IC50, µM | 200 tested, under 10 active | AID 602382, 2012; call rule not given here
DNMT1 inh conf – DNMT1 methyltransferase inhibitor retest, confirmation, biochemical, molecular beacon, fluorescence, single concentration. shares compounds with DNMT1 inh. DNMT1 molecular beacon HinP1I cleavage. inhibition, % at 10 µM. actives 8% (n = 2,300);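 active = average inhibition of at least 30% in the single-concentration confirmation test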
DNMT1 interf – counter-screen for DNMT1 inhibitors: spectral interference. shares compounds with DNMT1 inh. DNMT1 molecular beacon spectral interference counterscreen, fluorescence 485/520. activation (fluorescence interference), % at 10 µM. actives 1% (n = 2,300). AID 602387;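 active = activation of at least 30% at 10 µM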;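 also: DNMT1 catalytic domain with a HinP1I cleavage step and a FAM/dabcyl DNA beacon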
Starred values were filed as active, the others as inactive. Hits are enriched below; roughly 2.3% of the tested compounds scored in any of these assays.

Cc1ccc(-c2[nH]ncc2/C=N/n2c(COc3ccccc3C)nc3ccccc3c2=O)cc1 was read as STEP block 3, Scp1 inh -4, DNMT1 inh 70*, Rpn11 inh -1, LMPTP block 0, SUMO1-SIM PPI 2, DNMT1 inh conf 0 and DNMT1 interf -2.
Cc1cc(=O)c(C(=O)Nc2cccc(N3CCCC3=O)c2)nn1-c1ccccc1F was read as STEP block 1, Scp1 inh -5, DNMT1 inh 85*, Rpn11 inh -3, LMPTP block -1, SUMO1-SIM PPI -9, DNMT1 inh conf 1 and DNMT1 interf 3.
`CCOc1ccc(CNC(=O)CCC(=O)N2Cc3ccccc3Oc3ncccc32)cc1` gave STEP block 1, Scp1 inh 28, DNMT1 inh -1, Rpn11 inh -6, LMPTP block 0 and SUMO1-SIM PPI 3.
For COc1ccc(C(=O)O/N=C(\N)c2ccccn2)c(OC)c1 the results were STEP block 1, Scp1 inh -4, DNMT1 inh 2, Rpn11 inh 9, LMPTP block 0 and SUMO1-SIM PPI 2.
Cc1cc(N(C)NC(=S)Nc2ccccc2)nc(C)n1 was read as STEP block -3, Scp1 inh -8, DNMT1 inh 2, Rpn11 inh 6, LMPTP block -1 and SUMO1-SIM PPI 0.
For C#Cc1ccc([C@@H]2C=C(C(=O)NCc3ccccc3)O[C@H](OCCCCO)C2)cc1 the results were STEP block 0, Scp1 inh 20, DNMT1 inh 54*, Rpn11 inh 11, LMPTP block 5, SUMO1-SIM PPI 3, DNMT1 inh conf 3 and DNMT1 interf 3.
Screening CN(C)C(=O)CN1CCN(Cc2nc(CC3CC3)no2)CC1 returned STEP block -2, Scp1 inh -1, DNMT1 inh 2, Rpn11 inh -4, LMPTP block 4 and SUMO1-SIM PPI 0.
Screening O=C(NC(=S)Nc1cc(S(=O)(=O)N2CCOCC2)ccc1N1CCOCC1)c1ccco1 returned STEP block -1, Scp1 inh -2, DNMT1 inh 60*, Rpn11 inh -4, LMPTP block 0, SUMO1-SIM PPI -1, DNMT1 inh conf 3 and DNMT1 interf 3.
Screening COc1ccc(C[C@H]2CN3C(=NC[C@@H]3Cc3ccc(O)cc3)N2C[C@H](C)NC(=O)c2ccc(C)c(Br)c2)cc1 returned STEP block 0, Scp1 inh 16, DNMT1 inh 13, Rpn11 inh -8, LMPTP block 3 and SUMO1-SIM PPI -19.
CCN1/C(=C2\C(=O)N(C)C(=S)N2C)C=Cc2cc(C)ccc21 was read as STEP block -4, Scp1 inh -8, DNMT1 inh 0, Rpn11 inh 2, LMPTP block -1 and SUMO1-SIM PPI -23.
Screening CCC(C)C(=O)Nc1nc2c(s1)C(=O)CC(C)(C)C2 (stereo unspecified) returned STEP block -1, Scp1 inh -13, DNMT1 inh 2, Rpn11 inh -4, LMPTP block -2 and SUMO1-SIM PPI 1.

High-throughput results from PubChem.
